Assay results: ChEMBL document CHEMBL3414451, “Discovery of a series of efficient, centrally efficacious BACE1 inhibitors through structure-based drug design” (J Med Chem, 2015)

Legend:
[1] = Ratio of drug level in brain to plasma in CD1 mouse at 10 mg/kg, sc after 60 mins; type: ADME, organism-based; parameters: dose 10 mg/kg, route subcutaneous; settings: brain and plasma, read-out: BPR
How it was run: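 Plasma and brain exposures were measured in mice 60 min after 10 mg/kg subcutaneous dosing.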

[2] = Ratio of free drug level in brain to plasma in CD1 mouse at 10 mg/kg, sc; type: ADME, organism-based; parameters: dose 10 mg/kg, route subcutaneous; settings: brain and plasma
How it was run: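 Male CD-1 mice, 10 mg/kg sc in 5% DMSO/95% (0.5% methylcellulose). Plasma, brain and CSF were collected at 1, 4 and 7 h and analyzed by LC-MS/MS. Free fractions came from equilibrium dialysis.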

[3] = Ratio of free drug level in brain to plasma in dog; type: ADME, Canis lupus familiaris; settings: brain and plasma

Row | SMILES | Kp at 1 h [1] | Kp uu [2] | Kp uu [3]
1 | NC1=N[C@@]2(c3ccc(F)cc3F)CO[C@@H](C(F)F)C[C@H]2CS1 | 3.51 | 1.2 | –
2 | NC1=N[C@@]2(c3ccc(F)cc3F)CO[C@@H](CF)C[C@H]2CS1 | 9.2 | 1.42 | 0.78
3 | C[C@H]1C[C@H]2CSC(N)=N[C@@]2(c2ccc(F)cc2F)CO1 | 3.9 | 0.92 | –
